{"source": "paper PMC9868102", "about": "(Cell chemical biology, 2023)", "key": {"[1]": {"target": "T1, human TG2 (Homo sapiens, UniProt P21980)", "T1 sequence (P21980 1-687)": "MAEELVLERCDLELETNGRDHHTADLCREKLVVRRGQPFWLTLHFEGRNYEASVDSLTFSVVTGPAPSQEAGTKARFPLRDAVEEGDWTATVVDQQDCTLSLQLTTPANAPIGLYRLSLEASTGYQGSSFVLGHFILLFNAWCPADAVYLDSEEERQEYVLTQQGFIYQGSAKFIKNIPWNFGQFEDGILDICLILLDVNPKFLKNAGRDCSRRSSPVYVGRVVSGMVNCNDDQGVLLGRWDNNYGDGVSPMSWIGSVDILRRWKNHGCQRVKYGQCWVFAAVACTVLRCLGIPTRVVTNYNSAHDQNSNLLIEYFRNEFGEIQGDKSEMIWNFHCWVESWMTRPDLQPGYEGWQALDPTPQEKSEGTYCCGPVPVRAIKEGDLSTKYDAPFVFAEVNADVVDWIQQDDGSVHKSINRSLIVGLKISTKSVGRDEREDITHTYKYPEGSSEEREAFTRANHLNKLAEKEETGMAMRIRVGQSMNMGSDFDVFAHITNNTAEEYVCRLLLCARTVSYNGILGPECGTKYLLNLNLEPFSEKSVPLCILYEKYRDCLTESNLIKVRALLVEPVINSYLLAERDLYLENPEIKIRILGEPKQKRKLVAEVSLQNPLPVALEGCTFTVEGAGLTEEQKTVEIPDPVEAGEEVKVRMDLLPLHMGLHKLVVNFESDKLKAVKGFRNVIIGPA", "test": "TG2 steady-state kinetics of substrates, wild-type TG2 ± α2M and vs pH", "assay_type": "biochemical", "conditions": "kcat of AC-PQLPF-NH2", "in_short": "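His6-tagged human TG2 from E. coli BL21(DE3) was purified by Ni-NTA and anion exchange, reduced, and desalted into PBS. It was assayed at 1 μM final, ± recombinant human α2M (Expi293F-expressed), with GDH/α-ketoglutarate/NADH coupling in 200 mM MOPS pH 7.2 with 5 mM CaCl2. Substrate was Ac-PQLPF-NH2 unless otherwise specified. Absorbance at 340 nm was followed for 60 min at 25 °C. Steady-state rates came from linear progress-curve slopes; triplicate.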"}, "[2]": {"target": "T2, TG2 derivative lacking the C-terminal β-barrel domain (Homo sapiens, UniProt P21980)", "T2 sequence (P21980 1-586)": "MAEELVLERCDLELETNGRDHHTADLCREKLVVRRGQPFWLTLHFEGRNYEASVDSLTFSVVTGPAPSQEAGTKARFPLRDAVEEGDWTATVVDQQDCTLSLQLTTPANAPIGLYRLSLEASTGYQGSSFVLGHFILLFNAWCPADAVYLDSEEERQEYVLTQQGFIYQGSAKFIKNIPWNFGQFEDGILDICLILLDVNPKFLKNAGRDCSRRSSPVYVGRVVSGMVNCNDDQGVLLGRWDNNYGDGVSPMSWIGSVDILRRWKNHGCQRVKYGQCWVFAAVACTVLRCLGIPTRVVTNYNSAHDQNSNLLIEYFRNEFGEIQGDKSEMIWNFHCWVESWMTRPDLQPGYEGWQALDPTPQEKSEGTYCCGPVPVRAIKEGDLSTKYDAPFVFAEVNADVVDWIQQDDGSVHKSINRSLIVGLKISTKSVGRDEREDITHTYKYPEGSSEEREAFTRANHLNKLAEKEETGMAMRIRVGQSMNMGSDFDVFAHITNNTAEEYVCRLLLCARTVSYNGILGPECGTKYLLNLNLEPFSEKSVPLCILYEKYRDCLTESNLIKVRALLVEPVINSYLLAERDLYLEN", "test": "Kinetics of truncated TG2 lacking the C-terminal β-barrel domain", "assay_type": "biochemical", "conditions": "TG2 derivatives lacking the C-terminal β-barrel domain", "in_short": "(§1)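 Truncated human TG2 constructs with N-terminal His tags (residues 1-586 lacking β2; residues 1-460 lacking β1 and β2) were expressed in Rosetta2 E. coli and purified by Ni, anion exchange and SEC. The assay was GDH-coupled: 200 mM MOPS pH 7.2, 5 mM CaCl2, 10 mM α-ketoglutarate, 18 U/mL GDH, 0.5 mM NADH and Ac-PQLPF-NH2. Reduced enzyme was at 1 μM final, ± Expi293F-expressed human α2M. NADH loss was read at 340 nm for 60 min at 25 °C. Rates came from linear slopes; triplicate.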"}, "[3]": {"target": "T3, TG2 derivative harboring the N-terminal and catalytic domains but lacking both β-barrel domains (Homo sapiens, UniProt P21980)", "T3 sequence (P21980 1-460)": "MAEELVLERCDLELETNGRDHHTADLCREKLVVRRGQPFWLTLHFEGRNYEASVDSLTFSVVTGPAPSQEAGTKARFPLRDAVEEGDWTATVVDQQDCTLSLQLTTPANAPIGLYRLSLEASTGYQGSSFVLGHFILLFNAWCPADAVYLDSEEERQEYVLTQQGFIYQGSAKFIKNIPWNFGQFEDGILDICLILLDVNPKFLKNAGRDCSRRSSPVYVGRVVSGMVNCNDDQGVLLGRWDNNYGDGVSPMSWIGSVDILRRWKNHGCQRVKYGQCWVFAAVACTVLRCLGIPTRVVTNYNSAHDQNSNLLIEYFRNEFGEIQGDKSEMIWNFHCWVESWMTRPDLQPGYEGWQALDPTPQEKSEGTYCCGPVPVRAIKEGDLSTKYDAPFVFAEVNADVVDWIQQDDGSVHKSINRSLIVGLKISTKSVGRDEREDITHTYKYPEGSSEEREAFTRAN", "test": "Kinetics of truncated TG2 lacking both β-barrel domains", "assay_type": "biochemical", "conditions": "TG2 derivative lacking both β-barrel domains", "in_short": "as §1"}, "[4]": {"test_system": "NRK cells", "test": "Uptake of fluorescent TG2 probes by NRK cells", "assay_type": "cell-based, rat", "conditions": "HB230 1 μM", "in_short": "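NRK cells were grown in DMEM. Media were replaced, and 1 μM probe was co-incubated for 90 min with α2M at varied levels (some Alexa 555 NHS-labelled), plus TRX as specified. Cells were washed in HBSS, fixed in 2% PFA, DAPI-stained and imaged by confocal microscopy. Puncta were counted with a circularity cutoff of 0.3 and a minimum size threshold, then normalized to cell number by DAPI.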"}, "[5]": {"test_system": "wild-type MEFs", "test": "Internalization of HB230 and α2M by wild-type MEFs", "assay_type": "cell-based, mouse", "conditions": "α2M 100 μg/mL, HB230 10 μM, exogenous TRX and betamethasone"}, "[6]": {"test_system": "LRP-1 knock-out MEFs", "test": "Internalization of HB230 and α2M by LRP-1 knock-out MEFs", "assay_type": "cell-based, mouse", "conditions": "α2M 100 μg/mL, HB230 10 μM, exogenous TRX and betamethasone"}, "[7]": {"test_system": "9022 cells (HLA-DQ2 homozygous B-cell line)", "test": "Cell surface presentation by HLA-DQ2 expressing 9022 B cells", "assay_type": "cell-based, human", "conditions": "100 nM TG2; 150 cells from 2-4 frames of 3-6 replicates", "in_short": "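EBV-immortalised HLA-DQ2-homozygous B cells in RPMI with 10% FBS and 1% PenStrep, pelleted, resuspended and left 20 min at 37 °C to adhere on poly-L-lysine-coated glass. Cy5-33mer, α2M and 100 nM recombinant human TG2 (E. coli, His6) added for 2.5 h. Anti-HLA-DQ2 (1:50) then Alexa 488 secondary, each 20 min on ice, fixed, DAPI, confocal. Cells with surface HLA-DQ2/Cy5 overlay scored; 2-4 frames of 3-6 replicates.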"}, "[8]": {"test_system": "transglutaminase-2 (TG2)", "test": "Bio-layer interferometry of α2M-TG2 interaction", "assay_type": "binding", "conditions": "preliminary efforts"}}, "note": "Entries after “also recorded” stand apart in the source; their conditions may differ.", "data": [{"substance": "α2M: ~800 kDa homotetrameric pan-protease inhibitor", "values": [{"measurement": "inhibition of TG2 by α2M, mechanism", "setting": "[1]", "result": "non-competitive inhibition mechanism of TG2 by α2M"}, {"measurement": "inhibition of truncated TG2 by α2M", "setting": "[2]", "result": "Inhibition was abolished"}, {"measurement": "inhibition of truncated TG2 by α2M", "setting": "[3]", "result": "Inhibition was abolished"}, {"measurement": "α2M concentration up to which HB230 uptake increases (saturation)", "setting": "[4]; 90 min", "result": "~ 100 μg/mL"}, {"measurement": "effect of α2M on HB230 uptake", "setting": "[4]; α2M supplementation", "result": "strong dose-dependent increase in uptake of HB230; also recorded: predominantly appeared to affect the size and number of the larger puncta"}, {"measurement": "internalization by wild-type MEFs", "setting": "[5]", "result": "readily internalize"}, {"measurement": "internalization by LRP-1 knock-out MEFs", "setting": "[6]", "result": "markedly reduced uptake"}, {"measurement": "effect of α2M on cell surface 33mer", "setting": "[7]", "result": "enhanced upon addition of exogenous α2M; also recorded: the number of cells displaying gluten peptides on their surface increases"}, {"measurement": "detection of α2M-TG2 interaction", "setting": "[8]", "result": "unsuccessful"}]}]}
